Experimental findings from ChEMBL document CHEMBL4219092, “Design and synthesis of 1-(1-benzothiophen-7-yl)-1H-pyrazole, a novel series of G protein-coupled receptor 52 (GPR52) agonists” (Bioorg Med Chem, 2018) are described below.

Values after ≈ are worked out from the molar mass of the structure shown. Active and inactive are the calls of the source. No cut-off for these calls is given here. Some results are limits rather than exact numbers.

Series [1] deals with T1, G-protein coupled receptor 52 (Homo sapiens, UniProt Q9Y2T5). Kind of series: Agonist activity at human GPR52 expressed in CHO cells assessed as increase in cAMP level after 30 mins by AlphaScreen assay. The series is classed as functional, cell-based. A digest of the protocol: (§1)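 CHO cells stably expressing human GPR52 (10,000 cells) were incubated with compound for 30 min at 37°C in HBSS with 5 mM HEPES pH 7.6, 0.5% BSA, 100 μM IBMX and 100 μM Ro20-1724. Anti-cAMP acceptor beads and biotinylated cAMP donor beads were then added, with overnight incubation at room temperature, and AlphaScreen was read. EC50 comes from mean curves (n=2-4) relative to the 50% response of 1 μM of a benzofuran reference agonist. Emax is expressed relative to that reference.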
In general terms: Changes in cAMP serve as a functional read-out for many G protein-coupled receptors.

A short description of series [2]: Aqueous solubility of the compound at pH 6.8 by HPLC analysis. The series is classed as physicochemical. The procedure, abridged:
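Compound from DMSO stock was added to aqueous buffer at pH 6.8 (JP 15th edition second disintegration fluid) and incubated. Precipitate was removed by filter-plate filtration, and the dissolved compound in the filtrate was quantified by HPLC.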

For series [3], the target named is T1, G-protein coupled receptor 52. The series is described as follows: Agonist activity at human GPR52 expressed in CHO cells assessed as increase in cAMP level after 30 mins by AlphaScreen assay relative to N-(2-hydroxyethyl)-3-[2-[3-(trifluoromethyl)benzyl]-1-benzofuran-4-yl]benzamide. The series is classed as functional, cell-based. The procedure, abridged: as §1

Series [4] relates to Mus musculus. The series is described as follows: Reversal of methamphetamine-induced hyperlocomotion in ICR mouse at 0.3 mg/kg, po pretreated 60 mins post habituation followed by methamphetamine injection after 60 mins measured for 150 mins. In kind it is functional, organism-based. A digest of the protocol: (§2)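 Male ICR mice (7-8 weeks) were placed individually in locomotor monitors and habituated for 60 min. Drug was then given p.o. (test agent 10 or 30 mg/kg; haloperidol 0.3 mg/kg). Methamphetamine 2 mg/kg s.c. was injected 60 min later, and activity counts were recorded for 150 min after drug dosing. Data are mean ± S.E.M., n=6-7 per group, analysed by Williams' test against vehicle+MAP.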

The nature of series [5]: Cmax in ICR mouse at 0.1 mg/kg, iv and 1 mg/kg, po administered as cassette dose by LC-MS/MS analysis. The series is classed as ADME, organism-based. The conditions noted are these: in vivo. The procedure, abridged:
(§3)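 Male ICR mice (n=3), cassette dosing at 0.1 mg/kg i.v. or 1 mg/kg p.o. Blood was collected and centrifuged to plasma. Plasma was deproteinized and centrifuged, and the supernatant was analysed by LC/MS/MS. AUC covers 0 to 8 h. Values are averages of 3 mice.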

Series [6] can be described thus: Tmax in ICR mouse at 0.1 mg/kg, iv and 1 mg/kg, po administered as cassette dose by LC-MS/MS analysis. The series is classed as ADME, organism-based. The conditions noted are these: in vivo. The procedure, abridged:
as §3

Series [7] can be described thus: AUC (0 to 8 hrs) in ICR mouse at 1 mg/kg, po administered as cassette dose by LC-MS/MS analysis. The series is classed as ADME, organism-based. The conditions noted are these: in vivo. The arrangement: time < 8 hr, dose 1 mg/kg, route oral. A digest of the protocol: as §3
The nature of series [8]: Total clearance in ICR mouse at 0.1 mg/kg, iv and 1 mg/kg, po administered as cassette dose by LC-MS/MS analysis. In kind it is ADME, organism-based. The conditions noted are these: in vivo. The procedure, abridged: as §3
Series [9] can be described thus: Oral bioavailability in ICR mouse at 1 mg/kg administered as cassette dose by LC-MS/MS analysis. In kind it is ADME, organism-based. Particulars: in vivo. A digest of the protocol:
as §3

Another series concerns MDR. Kind of series: Substrate activity at MDR (unknown origin) assessed as efflux ratio. Particulars: human, not told. In kind it is ADME.
Series [10] can be described thus: Protein binding in mouse plasma at 1 uM. The conditions noted are these: read-out: PPB (converted). In kind it is ADME, cell-free.
Series [11] has as its system Mus musculus. Kind of series: Reversal of methamphetamine-induced hyperlocomotion in po dosed ICR mouse pretreated 60 mins post habituation followed by methamphetamine injection after 60 mins measured for 150 mins. The series is classed as functional, organism-based. The procedure, abridged:
as §2

Series [12] deals with Mus musculus. Kind of series: Toxicity in ICR mouse assessed as sedation at 10 and 30 mg/kg, po measured over 60 mins. In kind it is organism-based. Particulars: in vivo, 1 h.
Series [13] relates to Mus musculus. The series is described as follows: Toxicity in ICR mouse assessed as general malaise at 10 and 30 mg/kg, po measured over 60 mins. In kind it is organism-based. Particulars: in vivo, 1 h.

T1 sequence (Q9Y2T5 whole entry): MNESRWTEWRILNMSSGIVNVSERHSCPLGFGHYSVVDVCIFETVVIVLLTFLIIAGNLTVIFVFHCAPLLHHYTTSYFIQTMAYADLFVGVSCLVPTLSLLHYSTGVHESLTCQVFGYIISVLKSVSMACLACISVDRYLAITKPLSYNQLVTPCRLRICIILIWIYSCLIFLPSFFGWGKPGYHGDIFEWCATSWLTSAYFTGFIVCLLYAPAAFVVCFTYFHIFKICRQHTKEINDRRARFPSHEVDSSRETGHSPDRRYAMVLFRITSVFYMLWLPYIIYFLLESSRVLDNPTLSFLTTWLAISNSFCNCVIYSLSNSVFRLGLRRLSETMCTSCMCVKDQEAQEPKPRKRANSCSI

For orientation: EC50 means the concentration at which the effect is half-maximal. A word on the solubility: it is the dissolved amount per volume that the medium holds. A lower solubility goes with little dissolved substance. As usually defined, the Emax is the maximal effect, on the per cent scale that the assay sets. Take `COCCNC(=O)c1c(C)nn(-c2cccc3cc(Cc4cccc(C(F)(F)F)c4)sc23)c1C`: the EC50 in series [1] came to 17 nM. For the same molecule, in series [2], the concentration in solution (solubility) was 2.9 µg/mL (≈ 5.95 µM). The Emax in [3] was 104%.
For `Cn1nc(-c2cccc3cc(Cc4cccc(C(F)(F)F)c4)sc23)cc1C(=O)NCCO`, in that order: 45 nM, less than 0.08 µg/mL and 110%.
For `Cc1c(C(=O)NCCO)c(CO)nn1-c1cccc2cc(Cc3cccc(C(F)(F)F)c3)sc12`, in that order: 146 nM, 18 µg/mL (≈ 36.8 µM) and 96%.
For `O=C(NCCO)c1cnn(-c2cccc3cc(Cc4cccc(C(F)(F)F)c4)sc23)c1`, in that order: 87 nM, less than 0.09 µg/mL and 73%.
For the molecule `O=C(CCCN1CCC(O)(c2ccc(Cl)cc2)CC1)c1ccc(F)cc1`, the result in the series on Mus musculus [4] was Active.
One may read the Cmax as the highest concentration seen after dosing. The Tmax is the time at which the peak concentration occurs. In general, AUC(0-t) refers to the area under the concentration-time curve up to a stated or last time point. The low end stands for low exposure, the high end for high exposure. A word on the bioavailability: it is the share of a dose that reaches the circulation, judged against a reference dose that is usually intravenous. The low end stands for poor availability, the high end for good availability. Broadly, the efflux ratio is a quotient of directional permeabilities that is used to spot active efflux. On to `Cc1nn(-c2cccc3cc(Cc4cccc(C(F)(F)F)c4)sc23)c(CO)c1C(=O)NCCO`, for which the concentration giving a half-maximal response (EC50) in series [1] came out at 21 nM. In addition, the solubility in series [2] was determined as 21 µg/mL (≈ 42.9 µM). In series [5], this molecule showed a peak concentration (Cmax) of 83 ng/mL. Further, the Tmax in series [6] was 1.7 h. The AUC(0-t) at 8 h in series [7] was 406 ng·h/mL. The same molecule had a clearance in [8] of 12.4 mL/min/kg. This molecule also showed a bioavailability in series [9] of 29.9%. Besides, the efflux ratio in the series on MDR worked out at 1.7. In addition, the fraction unbound at 1 µM in series [10] was 0.02. Besides, the Activity entry in the series with Mus musculus [11] was “Dose-dependent effect”; in the series on Mus musculus [12], “Non-Toxic”; with Mus musculus [13], “Non-Toxic”. Also, the Emax in [3] came to 103%.
Turning to `COCCNC(=O)c1cnn(-c2cccc3cc(Cc4cccc(C(F)(F)F)c4)sc23)c1`, the EC50 in series [1] is 62 nM. The molecule also returned a solubility in series [2] of less than 0.08 µg/mL. In series [3], the Emax was 81%.
As to `Cc1nn(-c2cccc3cc(Cc4cccc(C(F)(F)F)c4)sc23)c(C)c1C(=O)NCCO`, the EC50 in [1] is 15 nM. In series [2], this molecule returned a solubility of 12 µg/mL (≈ 25.3 µM). Further, the Emax in series [3] turned out to be 110%.
For `COCCNC(=O)c1cn(-c2cccc3cc(Cc4cccc(C(F)(F)F)c4)sc23)nc1C`, in that order: 9.6 nM, less than 0.1 µg/mL and 89%.
For `Cc1nn(-c2cccc3cc(Cc4cccc(C(F)(F)F)c4)sc23)cc1C(=O)NCCO`, in that order: 5.2 nM, less than 0.1 µg/mL and 102%.
`COCCNC(=O)c1cnn(-c2cccc3cc(Cc4cccc(C(F)(F)F)c4)sc23)c1C`: in series [1], the EC50 came out at 62 nM. In series [2], this molecule returned a solubility of 1.3 µg/mL (≈ 2.75 µM). Further, in [3], the Emax stood at 84%.
